This is an account of results in PMC11651071 (International Journal of Nanomedicine, 2024).

Series [1] has as its system Hela cells. As to the kind of experiment: Wound healing assay. To be noted: 24 h, serum-free DMEM. The format is cell-based. In outline: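 Scratch assay: a confluent HeLa monolayer (9×10^5 cells/well, 6-well plates) was scraped with a 200 µL pipette tip and washed twice with PBS. Treatments were added in serum-free DMEM and plates kept at 37°C, 5% CO2. Wound closure was imaged by microscope at 0 and 24 h.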

Series [2] relates to Hela cells. Description: Cell cycle assay. It counts as cell-based. To be noted: 24 h. The method in brief: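 HeLa cells (DMEM, 10% FBS) were seeded at 5.5×10^5 cells/well in 6-well plates and treated in DMEM for 24 h. Collected cells were fixed by dropwise 70% ethanol and held at −20°C for 24 h. They were washed twice in chilled PBS, stained with PI buffer for 30 min at room temperature in the dark, and analysed by flow cytometry. Mean ± SD, ≥3 independent experiments.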

Series [3] deals with Hela cells xenograft tumor. As to the kind of experiment: In vivo anti-tumor effect, subcutaneous xenograft model using Hela cells. To be noted: for Body weight of nude mice during treatment: CU, CA7, CA7-LP 50 mg/kg, DDP-INJ 3.5 mg/kg, i.p. every 2 days for 14 days; for Tumor cell infiltration in kidneys and livers (H&E): after treatment. On the set-up: species or system nude mice. The method in brief:
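Female BALB/c immunodeficient mice (4 w, 15–16 g) received 3.5×10^7 HeLa cells in 100 µL PBS s.c. near the right scapula. At ~100 mm³, mice were randomised into five groups (n = 5): saline, test articles at 50 mg/kg, or cisplatin injection at 3.5 mg/kg. Dosing was i.p. every 2 days for 14 days. Tumour volume (V = 1/2·ab²) and body weight were tracked; tumours were then weighed and organs formalin-fixed for H&E, with tumour Ki67 immunohistochemistry.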

Series [4] concerns Hela cells. Description: Cell apoptosis detection. The format is cell-based. To be noted: 24 h.
Series [5] has as its system Hela cells. Description: Cell viability assay. To be noted: 24 h. It counts as cell-based. The method in brief:
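MTT assay: HeLa cells at 4.5×10^3 cells/well were allowed to adhere for 24 h, then exposed to gradient concentrations for 24, 48 or 72 h, with 0.1% DMSO as negative control. MTT was added for 3.5 h at 37°C, and formazan was dissolved in DMSO and read at 490 nm. Inhibition rate = [1 − (ODsample − ODblank)/(ODcontrol − ODblank)] × 100%. Mean ± SD, ≥3 independent experiments.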

Setting [6] is: 50 mg/kg intraperitoneally every 2 days for 14 days.

In turn, `COc1cc(/C=C/C(=O)CC(=O)/C=C/c2ccc(O)c(OC)c2)ccc1O` [CU, Curcumin] showed a Migration rate in series [1] of 42.12 ± 3.06%. Further, the “Proportion of the G2/M phase” value in series [2] (2.5 μM) is given as 17.84 ± 1.07%; in series [2] (5 μM), 20.46 ± 2.44%; in series [2] (10 μM), 22.78 ± 3.60%. In series [3] (setting [6]), this molecule came in with a Tumor inhibition rate of 28.58 ± 8.04%. Moreover, the Tumor weight in series [3] (setting [6]) was determined as 0.49 ± 0.06 g. The “Body weight of nude mice during treatment” value in series [3] is given as “remained stable”. Moreover, the “Tumor cell infiltration in kidneys and livers (H&E)” value in series [3] is on record as “present in small amounts”. Further, the Total apoptosis rate in series [4] (2.5 μM) was 7.29 ± 1.64%; in series [4] (5 μM), 11.64 ± 3.19%; in series [4] (10 μM), 17.60 ± 3.39%. The Maximum inhibition rate in series [5] is 5.77 ± 2.40%.
With `N.N.[Cl][Pt][Cl]` [DDP-INJ, Cisplatin], the “Change of cell cycle distribution” value in series [2] is “increase in the S phase and a decrease in G2/M phase”. In addition, the “Body weight of nude mice during treatment” value in series [3] is “notable decrease in body weight”. Besides, the “Mortality of nude mice” value in series [3] (DDP-INJ 3.5 mg/kg i.p., as the number of administrations increased) is on record as “some mice dying”. Moreover, in series [3], the “Tumor cell infiltration in kidneys and livers (H&E)” value is given as “absent”. In addition, the Total apoptosis rate amounted to 11.57 ± 1.16% in series [4] (2.5 μM), 23.73 ± 2.30% in series [4] (5 μM) and 32.17 ± 3.68% in series [4] (10 μM).
